Experimental data taken from ChEMBL document CHEMBL4431315, “Jatrophane Diterpenoids as Modulators of P-Glycoprotein-Dependent Multidrug Resistance (MDR): Advances of Structure-Activity Relationships and Discovery of Promising MDR Reversal Agents” (J Med Chem, 2016).
Calls of active or inactive are those of the source. The rule behind the calls is not given here.

Key:
[1] = Metabolic stability in Sprague-Dawley rat liver microsomes assessed as rate constant at 100 uM by HPLC-UV analysis; assay type: ADME, Microsome
Method in brief: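 Rat liver microsomes at 1 mg protein/mL final, compound at 100 μM final (from a 10 mM CH3CN stock), in 100 mM PBS with 3.0 mM MgCl2 and 1.0 mM NADPH, pH 7.4, 37 °C. Sampled at 0 to 180 min and stopped with ice-cold CH3CN. Control run without NADPH. Centrifuged supernatants analysed by HPLC-UV; three independent experiments in triplicate.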

HepG2 [2] = assay: Cytotoxicity against adriamycin-resistant human HepG2 cells assessed as inhibition of cell proliferation after 48 hrs by MTT assay; assay type: functional, cell-based; conditions: HepG2, 48 h
Method in brief: (§1)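 Seeded at 5 × 10^3 cells/well with graded compound levels, DMSO as negative control, 48 h. MTT added for 4 h, formazan dissolved in DMSO, OD read at 570 nm (reference 630 nm). IC50 by nonlinear regression; triplicate samples.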

[3] = biological target: T1, ATP-dependent translocase ABCB1 (Homo sapiens, UniProt P08183); assay: Inhibition of P-gp mediated efflux in adriamycin-resistant human HepG2 cells assessed as intracellular rhodamine-123 accumulation at 2 uM incubated in dark condition for 90 mins by flow cytometry relative to control; assay type: cell-based
T1 sequence (P08183 whole entry): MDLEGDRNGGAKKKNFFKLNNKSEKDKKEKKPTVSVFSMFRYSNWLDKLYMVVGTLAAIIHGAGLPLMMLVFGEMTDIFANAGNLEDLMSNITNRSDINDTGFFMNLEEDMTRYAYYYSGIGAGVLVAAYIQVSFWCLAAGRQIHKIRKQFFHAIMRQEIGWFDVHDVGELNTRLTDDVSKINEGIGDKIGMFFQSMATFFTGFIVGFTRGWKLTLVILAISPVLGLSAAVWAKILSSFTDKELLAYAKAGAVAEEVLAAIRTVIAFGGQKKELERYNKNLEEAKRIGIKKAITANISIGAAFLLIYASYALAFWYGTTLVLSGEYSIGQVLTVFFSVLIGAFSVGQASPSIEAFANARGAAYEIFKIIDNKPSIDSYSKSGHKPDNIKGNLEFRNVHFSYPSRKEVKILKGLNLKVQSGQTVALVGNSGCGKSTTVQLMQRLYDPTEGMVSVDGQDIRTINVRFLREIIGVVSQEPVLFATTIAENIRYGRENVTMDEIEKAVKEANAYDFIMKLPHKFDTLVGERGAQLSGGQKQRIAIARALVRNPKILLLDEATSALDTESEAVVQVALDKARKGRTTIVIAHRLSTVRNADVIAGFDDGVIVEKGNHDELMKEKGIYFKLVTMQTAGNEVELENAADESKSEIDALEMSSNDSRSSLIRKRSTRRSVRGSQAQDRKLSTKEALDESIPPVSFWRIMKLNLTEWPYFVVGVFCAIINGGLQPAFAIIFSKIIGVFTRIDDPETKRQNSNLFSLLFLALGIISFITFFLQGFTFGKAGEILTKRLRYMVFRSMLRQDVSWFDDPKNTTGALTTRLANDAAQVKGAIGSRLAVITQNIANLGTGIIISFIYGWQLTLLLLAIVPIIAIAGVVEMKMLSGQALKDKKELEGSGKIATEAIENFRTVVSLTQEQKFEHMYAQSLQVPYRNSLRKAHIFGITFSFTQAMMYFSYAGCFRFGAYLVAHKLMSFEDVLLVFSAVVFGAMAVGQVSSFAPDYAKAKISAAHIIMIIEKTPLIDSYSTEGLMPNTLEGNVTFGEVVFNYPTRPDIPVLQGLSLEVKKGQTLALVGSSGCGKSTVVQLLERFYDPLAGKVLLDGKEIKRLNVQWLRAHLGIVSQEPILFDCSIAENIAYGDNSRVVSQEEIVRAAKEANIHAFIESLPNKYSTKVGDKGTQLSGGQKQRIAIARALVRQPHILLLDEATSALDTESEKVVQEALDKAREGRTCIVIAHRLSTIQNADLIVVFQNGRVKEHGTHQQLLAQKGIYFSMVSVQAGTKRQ
Method in brief: (§2)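 HepG2/ADR cells seeded at 5 × 10^5/well and given compound plus 10 μM Rho123 in the dark at 37 °C for 90 min. Cells washed twice in ice-cold PBS, resuspended in PBS, read by flow cytometry in FL1 (Em 525 nm). Fold of control = (treated fluorescence − background)/(Rho123-only fluorescence − background).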

HepG2 [4] = assay: Multidrug resistance reversal activity in adriamycin-resistant human HepG2 cells xenografted in nude BALB/c mouse assessed as tumor growth inhibition at 10 mg/kg, ip administered 2 hrs prior to ADR dosing at 5 mg/kg, ip on day 0/3/6 measured every day during compound dosing; assay type: functional
Method in brief: (§3)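 Female BALB/c nude mice, 5 weeks old, implanted s.c. in the right flank with 1 × 10^7 HepG2/ADR cells. At about 60 mm3, randomized into groups of seven and dosed ip on days 0, 3, 6: compound 10 mg/kg given 2 h before ADR 5 mg/kg. Controls got saline with 0.5% DMSO and 5% Kolliphor HS 15. Tumor size and body weight measured daily; survival tracked. IR from mean tumor weights; Student's t test, P < 0.05.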

HepG2 [5] = assay: Multidrug resistance reversal activity in adriamycin-resistant human HepG2 cells xenografted in nude BALB/c mouse assessed as increase in mouse survival at 10 mg/kg, ip administered 2 hrs prior to ADR dosing at 5 mg/kg, ip on day 0/3/6 measured every day during compound dosing; assay type: functional, organism-based; method in brief: as §3
[6] = biological target: T1, ATP-dependent translocase ABCB1; assay: Inhibition of P-gp mediated efflux in adriamycin-resistant human HepG2 cells assessed as intracellular rhodamine-123 accumulation at 1 uM incubated in dark condition for 90 mins by flow cytometry; assay type: cell-based; method in brief: as §2
NCI/ADR-RES = assay: Intrinsic cytotoxicity against human MCF7/ADR cells assessed as inhibition of cell proliferation after 48 hrs by MTT assay; assay type: cell-based; method in brief: as §1
[7] = biological target: T1, ATP-dependent translocase ABCB1; assay: Inhibition of P-gp mediated efflux in adriamycin-resistant human HepG2 cells assessed as intracellular rhodamine-123 accumulation at 0.125 uM incubated in dark condition for 90 mins by flow cytometry relative to control; assay type: cell-based; method in brief: as §2
[8] = Half life in Sprague-Dawley rat liver microsomes at 100 uM by HPLC-UV analysis; assay type: ADME, Microsome
[9] = Cytotoxicity against HLF cells assessed as inhibition of cell proliferation after 48 hrs by MTT assay; assay type: cell-based; conditions: Homo sapiens; method in brief: as §1
[10] = biological target: T1, ATP-dependent translocase ABCB1; assay: Inhibition of P-gp mediated efflux in adriamycin-resistant human HepG2 cells assessed as intracellular rhodamine-123 accumulation at 10 uM incubated in dark condition for 90 mins by flow cytometry relative to control; assay type: cell-based; method in brief: as §2

**Q.** For CC(=O)O[C@@H]1C[C@@H](OC(=O)c2ccccc2)/C(C)=C/[C@H]2[C@@H](OC(=O)c3ccccc3)[C@@H](C)[C@H](O)[C@]2(OC(C)=O)[C@H](O)[C@](C)(O)CCC1(C)C, which k el at 100 µM [1] is on record?
**A.** Its k el at 100 µM is 1.33e-05 s⁻¹.

**Q.** What about the IC50 (HepG2 [2]) of the same compound?
**A.** The IC50 was > 150 µM.

**Q.** And the FC [3]?
**A.** The FC was 2.74.

**Q.** And the TGI (HepG2 [4])?
**A.** Its TGI is 62.89%.

**Q.** What about the Activity (HepG2 [5]) of the same compound?
**A.** The Activity was “Active”.

**Q.** And the INH [6]?
**A.** Its INH is “Active”.

**Q.** What about the IC50 (NCI/ADR-RES) of the same compound?
**A.** The IC50 was > 150 µM.

**Q.** And the FC [7]?
**A.** The FC was 1.34.

**Q.** What about the half-life at 100 µM [8] of the same compound?
**A.** Its half-life at 100 µM is 14.4 h.

**Q.** What about the IC50 [9] of the same compound?
**A.** Its IC50 is > 100 µM.

**Q.** What about the INH [10] of the same compound?
**A.** Its INH is “Active”.
